Laboratory results reported in publication PMC8897208 (Acta Pharmaceutica Sinica. B, 2021).

Tests used:
SIRT3 = molecular target: T1, SIRT3 (Homo sapiens, UniProt Q9NTG7); experiment: HDACs selectivity assay; format: biochemical
T1 sequence (Q9NTG7 1-399): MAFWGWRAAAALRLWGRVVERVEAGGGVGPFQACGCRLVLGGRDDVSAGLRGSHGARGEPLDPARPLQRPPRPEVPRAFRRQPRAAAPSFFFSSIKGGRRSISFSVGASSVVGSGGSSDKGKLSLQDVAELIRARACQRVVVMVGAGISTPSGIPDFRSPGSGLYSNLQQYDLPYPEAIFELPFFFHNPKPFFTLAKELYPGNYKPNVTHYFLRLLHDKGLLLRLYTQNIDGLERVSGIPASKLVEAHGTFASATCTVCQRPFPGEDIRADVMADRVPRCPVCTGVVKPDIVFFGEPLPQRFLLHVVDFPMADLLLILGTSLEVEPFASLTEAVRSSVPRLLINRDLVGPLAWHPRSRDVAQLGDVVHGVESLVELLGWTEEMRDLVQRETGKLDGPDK
Procedure, shortened: (§1)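 Enzyme selectivity panel was run by an outside contract lab to its standard assay protocols. IC50 values came from dose–response fitting of the data points. Each experiment was done independently at least three times.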

BXPC-3 cells [1] = experiment: Migration assay with xCELLigence RTCA-DP; format: cell-based; conditions: 5, 10, 20 μmol/L, effect even at 5 μmol/L
BXPC-3 cells [2] = experiment: Q-PCR for SIRT6, IL6, IL8 and TNF-α mRNA; format: cell-based; conditions: BXPC-3, 10, 20, 40 μmol/L, 24 h, qPCR
HDAC3 = HDAC3 (Homo sapiens, UniProt O15379); experiment: HDACs selectivity assay; format: biochemical
Procedure, shortened: as §1

SIRT6 = SIRT6 (Homo sapiens, UniProt Q8N6T7); experiment: HPLC assay of SIRT6 deacetylation on H3K9Ac; format: biochemical; conditions: 50 μmol/L JYQ-42, H3K9Ac peptide
HDAC1 = HDAC1 (Homo sapiens, UniProt Q13547); experiment: HDACs selectivity assay; format: biochemical
Procedure, shortened: as §1

HDAC10 = molecular target: T2, HDAC10 (Homo sapiens, UniProt Q969S8); experiment: HDACs selectivity assay; format: biochemical
T2 sequence (Q969S8 1-669): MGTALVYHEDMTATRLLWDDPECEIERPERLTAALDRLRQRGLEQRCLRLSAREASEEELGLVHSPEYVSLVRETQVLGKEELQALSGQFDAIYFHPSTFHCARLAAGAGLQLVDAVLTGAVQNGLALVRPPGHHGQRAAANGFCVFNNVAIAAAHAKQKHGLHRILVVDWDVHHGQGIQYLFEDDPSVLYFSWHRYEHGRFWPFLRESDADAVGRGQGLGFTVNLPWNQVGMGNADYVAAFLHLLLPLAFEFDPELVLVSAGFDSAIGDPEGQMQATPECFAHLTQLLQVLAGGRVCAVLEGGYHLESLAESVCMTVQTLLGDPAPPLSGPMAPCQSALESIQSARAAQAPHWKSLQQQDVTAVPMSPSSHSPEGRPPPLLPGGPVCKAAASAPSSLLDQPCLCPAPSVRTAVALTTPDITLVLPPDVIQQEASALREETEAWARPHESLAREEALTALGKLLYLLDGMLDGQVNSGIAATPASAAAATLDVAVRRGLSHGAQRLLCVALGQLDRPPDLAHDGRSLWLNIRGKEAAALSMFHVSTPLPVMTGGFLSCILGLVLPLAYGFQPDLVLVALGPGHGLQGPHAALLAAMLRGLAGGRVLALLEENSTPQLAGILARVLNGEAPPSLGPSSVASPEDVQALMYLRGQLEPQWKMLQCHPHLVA
Procedure, shortened: as §1

Chain of HDAC1 (Q13547 whole entry): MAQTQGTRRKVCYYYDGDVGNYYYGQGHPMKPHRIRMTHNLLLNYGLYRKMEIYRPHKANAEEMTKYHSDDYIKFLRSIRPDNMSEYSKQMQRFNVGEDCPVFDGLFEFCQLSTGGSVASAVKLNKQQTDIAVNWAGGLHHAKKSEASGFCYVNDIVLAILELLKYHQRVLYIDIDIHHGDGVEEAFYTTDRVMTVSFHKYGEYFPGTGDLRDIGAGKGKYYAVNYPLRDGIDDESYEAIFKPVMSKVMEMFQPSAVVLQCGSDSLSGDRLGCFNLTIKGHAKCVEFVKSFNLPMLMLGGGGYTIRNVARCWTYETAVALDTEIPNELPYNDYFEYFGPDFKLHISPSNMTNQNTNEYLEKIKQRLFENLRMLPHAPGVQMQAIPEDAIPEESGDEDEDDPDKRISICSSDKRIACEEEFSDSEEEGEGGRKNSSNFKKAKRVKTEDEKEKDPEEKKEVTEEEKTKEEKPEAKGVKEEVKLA
Chain of HDAC3 (O15379 whole entry): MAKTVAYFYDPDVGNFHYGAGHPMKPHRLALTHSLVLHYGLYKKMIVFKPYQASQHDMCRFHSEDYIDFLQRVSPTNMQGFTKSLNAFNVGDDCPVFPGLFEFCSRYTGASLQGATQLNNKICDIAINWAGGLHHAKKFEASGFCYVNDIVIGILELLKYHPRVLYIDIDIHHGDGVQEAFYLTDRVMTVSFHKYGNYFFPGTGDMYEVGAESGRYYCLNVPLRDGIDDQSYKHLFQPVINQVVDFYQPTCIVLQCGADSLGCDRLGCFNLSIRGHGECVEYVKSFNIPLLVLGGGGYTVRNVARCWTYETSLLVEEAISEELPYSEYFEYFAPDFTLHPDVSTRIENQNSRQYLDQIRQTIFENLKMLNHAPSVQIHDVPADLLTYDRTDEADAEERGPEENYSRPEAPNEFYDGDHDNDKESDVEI
Chain of HDAC3 (Q9Y618 395-489 partner limits assumed): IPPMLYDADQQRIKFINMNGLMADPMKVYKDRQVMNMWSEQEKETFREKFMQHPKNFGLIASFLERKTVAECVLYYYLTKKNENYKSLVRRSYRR
Chain of SIRT6 (Q8N6T7 whole entry): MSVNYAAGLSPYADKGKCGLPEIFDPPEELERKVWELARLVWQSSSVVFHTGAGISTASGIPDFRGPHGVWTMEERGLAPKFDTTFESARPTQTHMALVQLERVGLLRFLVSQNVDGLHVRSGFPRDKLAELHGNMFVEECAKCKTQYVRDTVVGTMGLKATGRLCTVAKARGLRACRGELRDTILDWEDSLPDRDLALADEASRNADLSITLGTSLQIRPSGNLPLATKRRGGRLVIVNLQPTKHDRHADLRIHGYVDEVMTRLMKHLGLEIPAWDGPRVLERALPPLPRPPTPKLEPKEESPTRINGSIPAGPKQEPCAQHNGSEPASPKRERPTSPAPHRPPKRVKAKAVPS

IC50 (SIRT3): > 100 µM | IC50 (HDAC3): > 100 µM | amount of H3K9-free lysine peptides by HPLC (SIRT6): decreased prominently | IC50 (HDAC1): > 100 µM | IC50 (HDAC10): > 100 µM
SMILES: Nc1nonc1-n1cc(C(=O)N/N=C/c2cc(Cl)cc(C(F)(F)F)c2)nn1 [JYQ-42]
migration of pancreatic cancer cells (RTCA cell index) (BXPC-3 cells [1]): dramatically attenuated | mRNA level of SIRT6 (BXPC-3 cells [2]): not significantly changed
